According to ChEMBL document CHEMBL3351536, “A new avenue toward androgen receptor pan-antagonists: C2 sterically hindered substitution of hydroxy-propanamides” (J Med Chem, 2014):
The source made the active and inactive calls. No cut-off for these calls is given here.

Key:
LNCaP [1] = experiment: Inhibition of R1881-induced migration of human LNCAP cells at 10 uM after 24 hrs by wound-healing assay; assay type: functional, cell-based
Method in brief: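 Confluent quiescent LNCaP monolayers scratched, washed, and given 10 nM R1881 ± 10 μM compound for 24 h. Wound closure assessed from phase-contrast images; four experiments.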

LNCaP [2] = experiment: Cytotoxicity against human LNCAP cells expressing mutant androgen receptor assessed as reduction in cell viability; assay type: cell-based
LNCaP-AR = experiment: Induction of apoptosis in human LNCaP-AR cells expressing wild-type androgen receptor at 20 uM after 144 hrs by TUNEL assay; assay type: functional
Method in brief: (§1)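 Cells treated 144 h starting 24 h after seeding. Fixed in 1% paraformaldehyde then 70% ethanol, labeled with TUNEL mix (TdT, FITC-dUTP) for 60 min at 37 °C, counterstained with propidium iodide/RNase, and analyzed by flow cytometry for % apoptotic cells. For LNCaP and LNCaP-AR, compounds at 20 μM, three independent experiments.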

LNCaP [3] = experiment: Induction of apoptosis in human LNCAP cells expressing mutant androgen receptor at 20 uM after 144 hrs by TUNEL assay; assay type: cell-based; method in brief: as §1
LNCaP [4] = experiment: Inhibition of R1881-induced DNA synthesis in human LNCAP cells at 10 to 20 uM after 18 hrs by BrdU incorporation assay; assay type: functional, cell-based
Method in brief: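 Quiescent LNCaP cells on coverslips treated 18 h with 10 nM R1881 ± compound (10 or 20 μM), then pulsed with 100 μM BrdU. Incorporation scored by anti-BrdU immunofluorescence as % of total nuclei.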

[5] = target: T1, Androgen receptor (Homo sapiens) (UniProt P10275); experiment: Displacement of [3H]R1881 from androgen receptor in human LNCAP cells at 1 uM after 24 hrs by liquid scintillation counting; assay type: cell-based
T1 sequence (whole entry): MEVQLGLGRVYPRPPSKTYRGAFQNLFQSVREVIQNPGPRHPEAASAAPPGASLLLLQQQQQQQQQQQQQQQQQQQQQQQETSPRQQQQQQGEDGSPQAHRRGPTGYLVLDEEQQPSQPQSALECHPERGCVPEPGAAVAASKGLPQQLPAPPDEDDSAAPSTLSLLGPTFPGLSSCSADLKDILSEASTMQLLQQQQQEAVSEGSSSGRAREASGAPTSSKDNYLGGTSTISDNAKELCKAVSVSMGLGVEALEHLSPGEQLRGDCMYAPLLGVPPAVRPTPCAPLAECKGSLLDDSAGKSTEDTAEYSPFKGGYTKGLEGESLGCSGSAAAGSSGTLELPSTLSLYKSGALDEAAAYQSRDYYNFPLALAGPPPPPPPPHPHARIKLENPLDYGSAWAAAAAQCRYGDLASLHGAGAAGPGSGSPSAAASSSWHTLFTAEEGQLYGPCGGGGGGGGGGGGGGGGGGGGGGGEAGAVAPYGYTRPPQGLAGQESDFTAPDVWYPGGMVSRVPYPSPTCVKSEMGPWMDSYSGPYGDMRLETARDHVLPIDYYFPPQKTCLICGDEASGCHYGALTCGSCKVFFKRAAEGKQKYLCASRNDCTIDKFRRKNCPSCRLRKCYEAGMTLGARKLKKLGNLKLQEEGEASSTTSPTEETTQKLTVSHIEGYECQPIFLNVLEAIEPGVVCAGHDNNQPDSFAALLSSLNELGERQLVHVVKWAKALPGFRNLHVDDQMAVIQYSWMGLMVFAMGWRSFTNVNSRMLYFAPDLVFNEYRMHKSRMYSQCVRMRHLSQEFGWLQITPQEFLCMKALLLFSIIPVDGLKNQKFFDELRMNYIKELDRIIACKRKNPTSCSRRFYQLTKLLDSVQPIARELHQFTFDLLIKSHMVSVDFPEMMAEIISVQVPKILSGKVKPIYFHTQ

[6] = Inhibition of R1881-induced DNA synthesis in Androgen receptor-negative human DU145 cells at 10 to 20 uM after 18 hrs by BrdU incorporation assay; assay type: cell-based; details: du-145, 18 h
[7] = target: T1, Androgen receptor (Homo sapiens); experiment: Inhibition of androgen receptor in R1881-stimulated (R)-bicalutamide-resisitant human LNCAP cells assessed as reduction in PSA mRNA level at 20 uM after 24 hrs by RT-PCR analysis; assay type: cell-based
Method in brief: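 LNCaP or LNCaP-Rbic cells (Rbic kept in 20 μM bicalutamide), 24 h after seeding, stimulated with 10 nM R1881 and treated 24 h with 10 or 20 μM compound. PSA mRNA measured by SYBR Green real-time RT-PCR in triplicate reactions, normalized to GAPDH and HPRT, expressed as fold over untreated. Two independent experiments.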

[8] = Growth inhibition of human LNCaP-AR cells expressing wild-type androgen receptor after 144 hrs by SRB assay; assay type: functional
Method in brief: (§2)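 Cells exposed for 144 h starting 24 h after seeding, 5000 cells/well. SRB assay with OD read at 490 nm. Growth inhibition calculated as (ODtreated−ODzero)/(ODcontrol−ODzero)×100; OD below ODzero counted as cell killing. Octuplicate wells, three independent experiments; IG50 and LC50 taken from this calculation.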

[9] = target: T1, Androgen receptor (Homo sapiens); experiment: Displacement of [3H]R1881 from androgen receptor in human LNCAP cells at 2 uM after 24 hrs by liquid scintillation counting; assay type: cell-based
LNCaP [10] = experiment: Growth inhibition of (R)-bicalutamide-resisitant human LNCAP cells after 144 hrs by SRB assay; assay type: functional; method in brief: as §2
LNCaP [11] = experiment: Effect on cell migration in serum-stimulated human LNCAP cells by transwell assay; assay type: ADME, cell-based
[12] = Cytotoxicity against african green monkey COS7 cells; assay type: cell-based; details: chlorocebus aethiops, cos-7
LNCaP [13] = experiment: Growth inhibition of human LNCAP cells expressing mutant androgen receptor after 144 hrs by SRB assay; assay type: cell-based; details: Homo sapiens, LNCaP, read-out: GI50; method in brief: as §2
LNCaP [14] = experiment: Inhibition of R1881-induced migration of human LNCAP cells at 10 uM by transwell assay; assay type: functional, cell-based
Method in brief: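 Quiescent LNCaP cells on collagen-coated transwell filters, 24 h after seeding, treated with 10 nM R1881 ± 10 μM compound. Migrated cells stained with Hoechst and counted by fluorescence microscopy; data given as relative increase in migrated cells.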

Mus musculus = experiment: Toxicity in human VCaP cells xenografted CD-1 nu/nu mouse assessed as body weight loss at 10 mg/kg, po for 4 consecutive weeks starting on day 35 of tumor implantation measured up to 100 days; assay type: organism-based; design: dose 10 mg/kg, route oral; details: in vivo, 2400 h
Method in brief: (§3)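 Male CD-1 nu/nu mice, 5–6 weeks old, injected s.c. in the flank with 10⁶ VCaP cells in 50% Matrigel/50% serum-free medium. When tumors reached 50–100 mg, mice were randomized, 5 per group. Daily oral gavage at 10 mg/kg for 4 weeks in 80% PEG-400/20% Tween-80; controls got vehicle. Tumor weight from caliper (a×b²/2) three times weekly; body weight monitored.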

[15] = target: T1, Androgen receptor (Homo sapiens); experiment: Inhibition of androgen receptor in human LNCAP cells assessed as reduction in PSA mRNA level at 0.5 to 20 uM after 24 hrs by RT-PCR analysis; assay type: cell-based
[16] = Inhibition of cell survival in human VCaP cells after 144 hrs by TUNEL assay; assay type: cell-based; method in brief: as §1
[17] = target: T1, Androgen receptor (Homo sapiens); experiment: Effect on nuclear import of wild-type human androgen receptor expressed in COS7 cells at 10 uM after 1 hr by immunofluorescence analysis; assay type: cell-based; details: COS-7
Method in brief: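 Cos-7 cells on coverslips made quiescent, transfected with 1 μg pSG5-hAR, then stimulated with 10 nM R1881 for 60 min ± compounds. AR detected by immunofluorescence with anti-C19 antibody and Texas red secondary; nuclei stained with Hoechst.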

[18] = target: T1, Androgen receptor (Homo sapiens); experiment: Inhibition of androgen receptor in R1881-stimulated human LNCAP cells assessed as reduction in PSA mRNA level at 0.5 to 20 uM after 24 hrs by RT-PCR analysis; assay type: cell-based
[19] = Growth inhibition of human VCaP cells after 144 hrs by SRB assay; assay type: functional; method in brief: as §2
VCaP [20] = experiment: Antitumor activity against human VCaP cells xenografted in CD-1 nu/nu mouse assessed as tumor regression at 10 mg/kg, po for 4 consecutive weeks starting on day 35 of tumor implantation measured after 60 days; assay type: functional, organism-based; design: dose 10 mg/kg; method in brief: as §3
[21] = Cytotoxicity against human PC3 cells after 144 hrs by SRB assay; assay type: cell-based; details: pc-3, 144 h; method in brief: as §2
CWR22R = experiment: Inhibition of cell survival in human CWR22Rv1 cells after 144 hrs by TUNEL assay; assay type: functional, cell-based; details: 22Rv1, 144 h
VCaP [22] = experiment: Antitumor activity against human VCaP cells xenografted in CD-1 nu/nu mouse assessed as tumor regression at 10 mg/kg, po for 4 consecutive weeks starting on day 35 of tumor implantation measured after 100 days; assay type: functional, organism-based; design: dose 10 mg/kg; method in brief: as §3
LNCaP [23] = experiment: Inhibition of cell survival in (R)-bicalutamide-resisitant human LNCAP cells after 144 hrs by TUNEL assay; assay type: cell-based; method in brief: as §1
DU-145 = experiment: Cytotoxicity against human DU145 cells after 144 hrs by SRB assay; assay type: cell-based; details: du-145, 144 h; method in brief: as §2

## N#Cc1ccc(C[C@](O)(CS(=O)(=O)c2ccc(F)cc2)C(=O)Nc2ccc(C#N)c(C(F)(F)F)c2)cc1
LNCaP [1]
  inhibition: Active
LNCaP [2]
  Activity: Non-toxic
LNCaP-AR
  Activity: inactive
LNCaP [3]
  Activity: Non-toxic
LNCaP [4]
  inhibition: Active
[5]
  inhibition: 60%
[6]
  Activity: Non-toxic
[7]
  inhibition: Active
[8]
  GI50: 4.9 µM
[9]
  inhibition: 65%
LNCaP [10]
  GI50: 6.43 µM
LNCaP [11]
  Activity: Non-toxic
[12]
  Activity: Non-toxic
LNCaP [13]
  GI50: 1.6 µM
LNCaP [14]
  inhibition: Active
Mus musculus
  Activity: Non-toxic
[15]
  inhibition: Active
[16]
  Activity: Non-toxic
[17]
  Activity: inactive
[18]
  inhibition: inactive
[19]
  GI50: 1.42 µM
VCaP [20]
  Activity: Active
[21]
  Activity: Non-toxic
CWR22R
  IC50: 5 µM
VCaP [22]
  Activity: Active
LNCaP [23]
  Activity: Non-toxic
DU-145
  Activity: Non-toxic
